One data set has as its system Staphylococcus aureus. The data set can be described thus: Antibacterial activity against Staphylococcus aureus after 18 to 22 hrs by broth microdilution method. Type of data set: functional. In short, it runs like this:
(§1)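 Clinical respiratory-tract isolates from patients, subcultured for purity and identified conventionally. Broth microdilution per NCCLS in Mueller–Hinton II broth; each plate had growth controls (bacteria, no compound) and medium-only controls. Incubation 18–22 h at 35 °C. MIC taken as the lowest concentration giving complete growth inhibition by unaided eye.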

The test system of data set [1] is Staphylococcus epidermidis. The data set can be described thus: Antibacterial activity against Staphylococcus epidermidis after 18 to 22 hrs by broth microdilution method. It is filed as functional. In outline: as §1
Background: In broth dilution the organism is exposed to a series of concentrations in liquid medium.

A further data set has as its system Staphylococcus hominis. The experiment in a line: Antibacterial activity against Staphylococcus hominis after 18 to 22 hrs by broth microdilution method. It is filed as functional. In outline:
as §1

In data set [2] the test system is Staphylococcus haemolyticus. The data set can be described thus: Antibacterial activity against Staphylococcus haemolyticus after 18 to 22 hrs by broth microdilution method. It is filed as functional. In outline: as §1
The subject of a further data set is Enterococcus faecalis. The experiment in a line: Antibacterial activity against Streptococcus faecalis after 18 to 22 hrs by broth microdilution method. Type of data set: functional. In outline: as §1
A further data set concerns Escherichia coli. The data set can be described thus: Antibacterial activity against Escherichia coli after 18 to 22 hrs by broth microdilution method. It is filed as functional. In short, it runs like this: as §1
A further data set concerns Klebsiella pneumoniae. The data set can be described thus: Antibacterial activity against Klebsiella pneumoniae after 18 to 22 hrs by broth microdilution method. Type of data set: functional. In outline: as §1
The subject of the next data set is Klebsiella oxytoca. The data set can be described thus: Antibacterial activity against Klebsiella oxytoca after 18 to 22 hrs by broth microdilution method. Type of data set: functional. In outline: as §1
The next data set has as its system Enterobacter. The data set can be described thus: Antibacterial activity against Enterobacter after 18 to 22 hrs by broth microdilution method. Type of data set: functional. In short, it runs like this: as §1
Another data set relates to Klebsiella aerogenes. The experiment in a line: Antibacterial activity against Enterobacter aerogenes after 18 to 22 hrs by broth microdilution method. It is filed as functional. In outline: as §1
In the next data set the test system is Citrobacter freundii. The data set can be described thus: Antibacterial activity against Citrobacter freundii after 18 to 22 hrs by broth microdilution method. It is filed as functional. In short, it runs like this:
as §1

The test system of the next data set is Proteus vulgaris. The data set can be described thus: Antibacterial activity against Proteus vulgaris after 18 to 22 hrs by broth microdilution method. It is filed as functional. In outline:
as §1

For the next data set, the system named is Candida albicans. The data set can be described thus: Antifungal activity against Candida albicans after 24 hrs by broth microdilution method. It is filed as functional. In outline: (§2)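 Candida isolates from respiratory-tract specimens, tested by NCCLS broth microdilution in Sabouraud dextrose broth. Serial compound dilutions inoculated to 10³/mL, with fungus-only and medium-only controls. Incubated 24 h at 37 °C. MIC was the lowest concentration with complete visible growth inhibition.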

A further data set has as its system [Candida] sake. The experiment in a line: Antifungal activity against Candida sake after 24 hrs by broth microdilution method. Type of data set: functional. To be noted: Fermentozyma sake. In outline:
as §2

A further data set has as its system Pichia kudriavzevii. The data set can be described thus: Antifungal activity against Candida krusei after 24 hrs by broth microdilution method. It is filed as functional. In short, it runs like this: as §2
Data set [3] in a line: Solubility of the compound in DMSO at 0.0039 to 128 ug/mL. It is filed as physicochemical.
Data set [4] relates to AGS. The experiment in a line: Antiinflammatory activity in human AGS cells assessed as inhibition of IL-8 production at 5 ug/mL after 24 hrs. Type of data set: functional, cell-based. In outline: (§3)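 AGS gastric adenocarcinoma cells were grown in F-12K with 10% FBS. They were seeded at 1 × 10⁵/mL for 24 h, preincubated 1 h with compound at 5 or 0.5 µg/mL, then exposed to H. pylori.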

In data set [5] the test system is AGS. The data set can be described thus: Antiinflammatory activity in human AGS cells assessed as inhibition of IL-8 production at 0.5 ug/mL after 24 hrs. Type of data set: functional, cell-based. In outline: as §3

The structures appear in SMILES notation. Active and inactive are the calls of the source.

The values below come from ChEMBL document CHEMBL1208768, “Synthesis, selective anti-Helicobacter pylori activity, and cytotoxicity of novel N-substituted-2-oxo-2H-1-benzopyran-3-carboxamides” (Bioorg Med Chem Lett, 2010).

The MIC is the smallest concentration in the dilution series that meets the test's criterion for growth inhibition. A low value points to inhibition by little substance. Take `Cc1ccc2oc(=O)c(C(=O)Nc3ccc(C(=O)O)cc3)cc2c1`: the minimal inhibitory concentration (MIC) (against Staphylococcus aureus; in data set [1]; in the data set with Staphylococcus hominis; in [2]; in the data set with Enterococcus faecalis; in the data set with Escherichia coli) was over 128 µg/mL in each case. For the same compound, the minimum inhibitory concentration (MIC) with Klebsiella pneumoniae, in the data set with Klebsiella oxytoca, against Enterobacter, against Klebsiella aerogenes, in the data set on Citrobacter freundii and with Proteus vulgaris was over 128 µg/mL each time. Moreover, the MIC (against Candida albicans; in data set [Candida] sake; against Pichia kudriavzevii) was over 128 µg/mL in each case. Moreover, the solubility result in data set [3] was “Insoluble”. Moreover, the inhibition entry in the data set with AGS [4] and in the data set with AGS [5] was “inactive” in each case.

As to `CCOC(=O)c1ccc(NC(=O)c2cc3cc([N+](=O)[O-])ccc3oc2=O)cc1`, the MIC (in the data set on Staphylococcus aureus; in [1]; in the data set on Staphylococcus hominis; in data set [2]; with Enterococcus faecalis; against Escherichia coli) was over 128 µg/mL throughout. The minimum inhibitory concentration (MIC) with Klebsiella pneumoniae, in the data set with Klebsiella oxytoca, against Enterobacter, in the data set on Klebsiella aerogenes, against Citrobacter freundii and with Proteus vulgaris was over 128 µg/mL each time. For the same compound, the MIC (against Candida albicans; in [Candida] sake; against Pichia kudriavzevii) was over 128 µg/mL in each case. Moreover, the solubility entry in data set [3] was “Insoluble”. Also, the inhibition entry with AGS [4] and in the data set on AGS [5] was “inactive” each time.
